Data reported in ChEMBL document CHEMBL3414496, “Synthesis and biological evaluation of novel 2-heteroarylimino-1,3-thiazolidin-4-ones as potential anti-tumor agents” (Eur J Med Chem, 2015).
Calls of active or inactive are those of the source. No cut-off for these calls is given here.

Legend:
[1] = test system: HT-29; experiment: Induction of cell cycle arrest in human HT-29 cells assessed as accumulation at subG1 phase at 0.5 to 10 uM by propidium iodide staining based flow cytometry; assay type: functional
[2] = Cytotoxicity against human HCT116 cells after 72 hrs by MTT assay; assay type: functional, cell-based; details: HCT-116, 72 h
In short: (§1)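 Cells seeded at 10^4/well, exposed 24 h later to graded concentrations (0.01–100 µM) for 72 h at 37°C; MTT 0.5 mg/ml for 2 h, formazan dissolved in DMSO, absorbance at 570 nm. […] Colon lines in DMEM, breast lines in RPMI, both with 10% FCS.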

[3] = test system: HT-29; experiment: Cytotoxicity against human HT-29 cells after 72 hrs by MTT assay; assay type: functional, cell-based; details: HT-29, 72 h; in short: as §1
[4] = test system: SW-620; experiment: Cytotoxicity against human SW620 cells after 72 hrs by MTT assay; assay type: functional, cell-based; details: SW-620, 72 h; in short: as §1
[5] = test system: MCF7; experiment: Cytotoxicity against human MCF7 cells after 72 hrs by MTT assay; assay type: functional, cell-based; details: MCF7, 72 h; in short: as §1
[6] = test system: HT-29; experiment: Growth inhibition of human HT-29 cells at cytotoxic IC50 level after 3 days by trypan blue dye exclusion assay; assay type: functional
In short: (§2)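 HT29 cells treated 48 h after seeding, dosed daily with daily medium change over three days; drug diluted in DMSO, controls 0.1% (v/v) DMSO. Cells trypsinized, mixed 1:1 with 0.04% trypan blue, live cells counted by hematimeter. Reported as mitotic index (treated/DMSO count); triplicates from two independent experiments.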

[7] = test system: MDA-MB-231; experiment: Cytotoxicity against human MDA-MB-231 cells after 72 hrs by MTT assay; assay type: functional, cell-based; details: MDA-MB-231, 72 h; in short: as §1
[8] = test system: HT-29; experiment: Induction of cell cycle arrest in human HT-29 cells assessed as increase in accumulation at S phase at 0.5 to 10 uM by propidium iodide staining based flow cytometry; assay type: functional
[9] = test system: HT-29; experiment: Growth inhibition of human HT-29 cells at 0.5 to 10 uM after 3 days by trypan blue dye exclusion assay; assay type: functional; in short: as §2
[10] = test system: HT-29; experiment: Induction of cell cycle arrest in human HT-29 cells assessed as increase in accumulation at G0/G1 phase at 0.5 to 10 uM by propidium iodide staining based flow cytometry; assay type: functional

| Compound | Activity [1] | IC50 [2] | IC50 [3] | IC50 [4] | IC50 [5] | growth inhibition (GI) [6] | IC50 [7] | Activity [8] | growth inhibition (GI) [9] | Activity [10] |
| --- | --- | --- | --- | --- | --- | --- | --- | --- | --- | --- |
| O=C1N/C(=N/c2csc(-c3ccc(Cl)cc3)c2)S/C1=C\c1ccc(Br)cc1 | inactive | 3.3 µM | 2 µM | 0.7 µM | 2.5 µM | 25% | 3.5 µM | Active |  |  |
| CCCCCC/C=C1\S/C(=N\c2csc(-c3ccc(Cl)cc3)c2)NC1=O |  |  | 33.5 µM |  | > 50 µM |  |  |  |  |  |
| O=C1N/C(=N/c2csc(-c3ccc(Cl)cc3)c2)S/C1=C\c1ccc(Cl)cc1 |  | 11.6 µM | 2.8 µM | 4.6 µM | 6.7 µM | 25% | 6.4 µM |  |  |  |
| CC(C)(C)c1cc(/N=C2/NC(=O)CS2)cs1 |  | > 50 µM | > 50 µM | > 50 µM | > 50 µM |  | > 50 µM |  |  |  |
| O=C1CS/C(=N\c2csc(-c3cccc4ccccc34)c2)N1 |  | > 50 µM | > 50 µM | > 50 µM | > 50 µM |  | > 50 µM |  |  |  |
| COc1ccc(N2C(=O)CS/C2=N\c2csc(-c3ccc(Cl)cc3)c2)cc1OC |  | 49.8 µM | 14.1 µM | > 50 µM | 18.7 µM |  | 46.9 µM |  |  |  |
| O=C1N/C(=N/c2nc(-c3ccc(Cl)cc3)cs2)S/C1=C\c1ccc2ccccc2c1 |  | 1.2 µM | 1.8 µM | 20.3 µM | 0.3 µM | <25% | 0.9 µM |  | <5% |  |
| O=C1CS/C(=N\c2csc(-c3ccc(Cl)cc3)c2)N1c1cccc2ccccc12 |  |  | > 50 µM | 19.5 µM | > 50 µM |  |  |  |  |  |
| O=C1N/C(=N/c2csc(-c3ccc(Cl)cc3)c2)S/C1=C\c1ccc(O)cc1 |  |  | > 50 µM |  | > 50 µM |  |  |  |  |  |
| O=C1N/C(=N/c2csc(-c3ccc(Cl)cc3)c2)S/C1=C\c1ccc2ccccc2c1 |  | 3 µM | 3.7 µM | > 50 µM | 1.2 µM | 50% | 1.8 µM |  |  |  |
| O=C1CS/C(=N\c2nc(-c3ccc(Cl)cc3)cs2)N1 |  | 23.8 µM | 8.9 µM | > 50 µM | > 50 µM |  | > 50 µM |  |  |  |
| O=C1CS/C(=N\c2csc(-c3ccccc3)c2)N1 |  | > 50 µM | > 50 µM | > 50 µM | > 50 µM |  | > 50 µM |  |  |  |
| O=C1CS/C(=N\c2csc(-c3ccc(Cl)cc3)c2)N1c1ccccc1 |  |  | 41.4 µM |  | > 50 µM |  |  |  |  |  |
| COc1ccc(-c2cc(/N=C3\SCC(=O)N3c3cccc(OC)c3)cs2)cc1 | inactive | 2.7 µM | 11.7 µM | 3.5 µM | 1.9 µM | 50% | 2.7 µM |  |  | Active |
| O=C1CS/C(=N\c2csc(-c3ccc(Cl)cc3)c2)N1 |  | > 50 µM | 17.1 µM | > 50 µM | > 50 µM |  | > 50 µM |  |  |  |
